Experimental data as given in ChEMBL document CHEMBL1124837, “5-Hydroxytryptamine (5-HT3) receptor antagonists. 1. Indazole and indolizine-3-carboxylic acid derivatives” (J Med Chem, 1990).

Molecular target: Serotonin 3 (5-HT3) receptor (Rattus norvegicus) (UniProt P35563+Q9JJ16)
Test: Inhibition of 5-HT evoked reflex bradycardia in rat.
Type: functional, organism-based
Method in brief: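 Anesthetized rats (260–290 g; urethane 1.25 g/kg ip) with blood pressure and heart rate recorded. A submaximal 5-HT dose (6 μg/kg iv) was given repeatedly and heart-rate changes were quantified. Test agents were given iv before 5-HT. ID50 is the dose cutting the 5-HT-evoked response to 50% of control.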

SMILES	ID50 [µg/kg]
CCc1nc(C(=O)NC2CC3CCCC(C2)N3C)c2ccccn12 (stereo not drawn)	0.5
CN1C2CCC1CC(NC(=O)c1cc(-c3ccccc3)c3ccccn13)C2 (stereo not drawn)	4.7
CN1C2CCCC1CC(NC(=O)c1[nH]nc3ccc(Cl)cc13)C2 (stereo not drawn)	12.4
CN1C2CCC1CC(OC(=O)c1nn(C)c3ccccc13)C2 (stereo not drawn)	1.4
CN1[C@@H]2CC[C@H]1C[C@@H](OC(=O)c1c[nH]c3ccccc13)C2	1.4
CCn1nc(C(=O)NC2CC3CCCC(C2)N3C)c2ccccc21 (stereo not drawn)	0.6
CN1C2CCCC1CC(NC(=O)c1cn(C)c3ccccc13)C2 (stereo not drawn)	6.8
CN1C2CCCC1CC(NC(=O)c1c3ccccc3nn1C)C2 (stereo not drawn)	> 100
CCc1nc(C(=O)NC2CC3CCC(C2)N3C)c2ccccn12 (stereo not drawn)	1
Cc1nccn1CC1CCc2c(c3ccccc3n2C)C1=O (stereo not drawn)	3.6
CN1C2CCC1CC(NC(=O)c1ccc3ccccn13)C2 (stereo not drawn)	> 10
CN1C2CCC1CC(NC(=O)c1n[nH]c3ccccc13)C2 (stereo not drawn)	1.2
CN1C2CCCC1CC(NC(=O)c1nn(C)c3ccccc13)C2 (stereo not drawn)	2
CCc1cc(C(=O)NC2CC3CCC(C2)N3C)n2ccccc12 (stereo not drawn)	1
CN1C2CCCC1CC(NC(=O)c1[nH]nc3ccccc13)C2 (stereo not drawn)	1.1
CN1C2CCCC1CC(NC(=O)c1[nH]nc3ccc(F)cc13)C2 (stereo not drawn)	1
Cc1cc(C(=O)NC2CC3CCC(C2)N3C)n2ccccc12 (stereo not drawn)	1.6
CN1C2CCC1CC(OC(=O)c1[nH]nc3ccccc13)C2 (stereo not drawn)	5.3
